Measured values reported in article PMC3640342 (Pharmaceutical research, 2013).
Several values for one entry are separate records, joined by “and”; a condition that tells them apart may be missing. Identical values can stand only once. Like-named read-outs stand apart in the source and are kept apart here.

Legend:
[1] = system: PrP^Sc levels in ScN2a-cl3 cells; test: cells; assay type: cell-based, mouse
[2] = Media solubility; assay type: physicochemical; conditions: media used in the cell-based assays, 10% FBS
[3] = system: rat liver microsomes; test: Hepatic microsomal stability, rat; assay type: in vitro ADME; conditions: 1 μM
Method in brief: (§1)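 Liver microsomes from mouse, rat or human (~0.5 mg/mL final) were incubated at 37°C with test compound at 1 μM final (0.6% ACN, 0.01% DMSO) in PBS pH 7.4 ± 0.05% PS80, with 1 mM NADPH or PBS.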

[4] = Single-dose IV PK at 1 mg/kg; assay type: in vivo, FVB mice; conditions: IV 1 mg/kg, plasma
Method in brief: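 Female FVB mice (~25 g) received 1 mg/kg by tail-vein injection in 10% DMSO in PEG400/water (1:1), 10% DMSO, or 10% ethanol in PEG400/water (1:1). Two mice per time point were killed by CO2 at 5 min and 0.25, 0.5, 1, 2, 4 and 6 h, and heparinized plasma was collected. After protein precipitation, samples were assayed by LC/MS/MS, and parameters came from noncompartmental sparse-sampling analysis.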

[5] = system: mouse liver microsomes; test: Hepatic microsomal stability, mouse; assay type: in vitro ADME; conditions: 1 μM
Method in brief: as §1

[6] = mouse brain homogenate, 1 μM, corrected for dilution
[7] = system: CYP2C19; conditions: NADPH + N-3-B
[8] = biological target: CYP2C19 (Homo sapiens, UniProt P33261); conditions: NADPH + N-3-B
Chain of CYP2C19 (Homo sapiens, UniProt P33261) (P33261 whole entry): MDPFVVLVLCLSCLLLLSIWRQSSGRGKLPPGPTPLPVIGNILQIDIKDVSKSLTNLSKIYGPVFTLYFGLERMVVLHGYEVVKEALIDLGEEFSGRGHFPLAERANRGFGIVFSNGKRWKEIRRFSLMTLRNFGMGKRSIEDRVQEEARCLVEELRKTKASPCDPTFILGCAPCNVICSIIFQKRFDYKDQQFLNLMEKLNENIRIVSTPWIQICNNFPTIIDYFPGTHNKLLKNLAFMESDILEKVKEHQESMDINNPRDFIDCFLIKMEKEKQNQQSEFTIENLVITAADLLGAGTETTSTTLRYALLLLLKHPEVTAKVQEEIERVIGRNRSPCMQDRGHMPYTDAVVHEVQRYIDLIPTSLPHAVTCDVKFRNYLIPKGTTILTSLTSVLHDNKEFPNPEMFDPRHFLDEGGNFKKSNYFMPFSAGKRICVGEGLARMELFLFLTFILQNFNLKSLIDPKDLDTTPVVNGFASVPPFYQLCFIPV

[9] = Single-dose oral gavage PK at 10 mg/kg; assay type: in vivo, FVB mice; conditions: for AUClast / Cmax: mean ± SD, n = 2
Method in brief: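 Female FVB mice (~25 g) were dosed at 10 mg/kg by oral gavage in 20% propylene glycol, 5% ethanol, 5% labrosol and 70% PEG400. Two mice per time point were killed by CO2 at 0.25, 0.5, 1, 2, 4, 6 and 24 h. Heparinized plasma and brain (diluted five-fold in water, homogenized) were assayed by LC/MS/MS.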

[10] = biological target: CYP2C9 (Homo sapiens, UniProt P11712); test: CYP phenotyping in human liver microsomes, sulfaphenazole; conditions: NADPH + Sulphaphenazol
Chain of CYP2C9 (P11712 whole entry): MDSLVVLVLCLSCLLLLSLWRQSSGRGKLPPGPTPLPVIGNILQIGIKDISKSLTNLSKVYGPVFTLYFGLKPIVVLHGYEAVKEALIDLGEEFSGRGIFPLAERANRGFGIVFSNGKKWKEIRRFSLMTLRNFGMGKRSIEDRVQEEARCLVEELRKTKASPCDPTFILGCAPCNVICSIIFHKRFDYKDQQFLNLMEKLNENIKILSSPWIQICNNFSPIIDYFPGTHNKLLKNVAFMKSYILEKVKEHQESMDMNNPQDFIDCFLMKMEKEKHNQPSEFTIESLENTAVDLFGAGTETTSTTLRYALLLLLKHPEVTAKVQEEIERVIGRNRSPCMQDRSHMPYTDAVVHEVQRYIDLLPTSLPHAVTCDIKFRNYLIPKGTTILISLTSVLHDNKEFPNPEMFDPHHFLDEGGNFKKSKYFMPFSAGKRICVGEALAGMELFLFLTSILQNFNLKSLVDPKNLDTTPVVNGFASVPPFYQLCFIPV

[11] = system: human liver microsomes; test: Hepatic microsomal stability, human; assay type: in vitro ADME; conditions: 1 μM
Method in brief: as §1

[12] = biological target: CYP2D6 (Homo sapiens, UniProt P10635); test: CYP phenotyping in human liver microsomes, quinidine; conditions: NADPH + Quinidine
Chain of CYP2D6 (P10635 whole entry): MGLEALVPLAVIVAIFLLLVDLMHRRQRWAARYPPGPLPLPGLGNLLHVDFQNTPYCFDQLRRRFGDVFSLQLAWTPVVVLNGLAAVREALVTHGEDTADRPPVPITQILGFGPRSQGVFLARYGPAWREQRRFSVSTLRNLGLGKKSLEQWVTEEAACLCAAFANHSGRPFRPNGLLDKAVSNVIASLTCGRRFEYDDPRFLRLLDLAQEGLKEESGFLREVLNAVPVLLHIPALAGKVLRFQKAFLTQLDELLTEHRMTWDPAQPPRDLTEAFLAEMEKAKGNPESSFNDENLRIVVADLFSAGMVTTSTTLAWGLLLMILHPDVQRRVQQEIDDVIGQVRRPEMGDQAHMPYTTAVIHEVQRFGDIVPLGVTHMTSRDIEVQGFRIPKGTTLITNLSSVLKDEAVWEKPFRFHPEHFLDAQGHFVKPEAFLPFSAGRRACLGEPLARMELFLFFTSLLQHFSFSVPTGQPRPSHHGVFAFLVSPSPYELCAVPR

[13] = biological target: CYP3A4 (Homo sapiens, UniProt P08684); test: CYP phenotyping in human liver microsomes, ketoconazole; conditions: NADPH + Ketoconazole
Chain of CYP3A4 (P08684 whole entry): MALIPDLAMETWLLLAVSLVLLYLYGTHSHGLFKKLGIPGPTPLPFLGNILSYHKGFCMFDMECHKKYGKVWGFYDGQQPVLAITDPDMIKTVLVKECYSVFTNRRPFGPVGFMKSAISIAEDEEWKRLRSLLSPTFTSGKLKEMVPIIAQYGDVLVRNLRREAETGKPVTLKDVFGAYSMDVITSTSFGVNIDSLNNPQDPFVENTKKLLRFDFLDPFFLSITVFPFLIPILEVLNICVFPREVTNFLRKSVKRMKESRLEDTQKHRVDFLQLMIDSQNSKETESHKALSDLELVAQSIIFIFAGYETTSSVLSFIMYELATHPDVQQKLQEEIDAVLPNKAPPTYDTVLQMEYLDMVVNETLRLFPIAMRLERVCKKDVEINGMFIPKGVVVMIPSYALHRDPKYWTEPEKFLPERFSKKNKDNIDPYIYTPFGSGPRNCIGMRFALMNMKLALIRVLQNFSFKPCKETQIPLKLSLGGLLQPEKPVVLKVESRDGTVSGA

[14] = biological target: T1, CYP1A2 (Homo sapiens, UniProt P05177); test: CYP phenotyping in human liver microsomes, furafylline; conditions: NADPH + Furafylline
T1 sequence (P05177 1-516): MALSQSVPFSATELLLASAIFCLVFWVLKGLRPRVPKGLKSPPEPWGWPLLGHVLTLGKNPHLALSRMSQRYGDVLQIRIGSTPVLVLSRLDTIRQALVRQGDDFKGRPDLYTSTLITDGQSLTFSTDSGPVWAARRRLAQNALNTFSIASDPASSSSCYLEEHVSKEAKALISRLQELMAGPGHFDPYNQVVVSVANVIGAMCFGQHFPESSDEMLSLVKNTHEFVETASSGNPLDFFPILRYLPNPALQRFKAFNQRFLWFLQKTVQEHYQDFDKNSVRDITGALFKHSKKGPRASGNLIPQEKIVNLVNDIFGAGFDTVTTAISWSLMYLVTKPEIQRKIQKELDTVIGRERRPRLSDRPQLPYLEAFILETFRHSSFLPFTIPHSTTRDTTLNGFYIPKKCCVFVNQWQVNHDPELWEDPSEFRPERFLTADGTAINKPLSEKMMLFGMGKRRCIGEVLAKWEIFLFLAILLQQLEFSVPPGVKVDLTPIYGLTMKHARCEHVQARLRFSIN

[15] = cell-culture media with 10% FBS, 1 μM
[16] = Solubility at pH 2, pH 7.4 and in FaSSIF; assay type: physicochemical; conditions: pH 7.4 (phosphate) buffer, room temperature overnight
[17] = system: human plasma; conditions: human plasma, 1 μM
[18] = system: human liver microsomes; conditions: for Measured Conc.: 60 min
[19] = system: human, mouse, rat, and dog liver microsomes; conditions: 10 μM, LC/MS/MS
[20] = system: mouse plasma; conditions: 1 μM
[21] = reversible incubation condition, 1 μM, 60 min
[22] = irreversible incubation condition, maximum metabolism, NADPH/No Inhibitor
[23] = reversible incubation condition, maximum metabolism, NADPH/No Inhibitor

Question: Which results are given for `Cc1ccc(Nc2nc(-c3ccc(-c4ccccc4)cc3)cs2)nc1` [IND24]?
Answer: EC50 [1]: 1270 nM; EC50 ([1]; read-out: EC50, unbound compound): 325 nM; Solubility Media [2]: >250 µM; % remaining after a 60-min incubation [3]: 90%; t1/2 ([3]; NADPH): > 1 h; tmax [4]: 4.98 min; CL ([4]; female FVB mice): 15.3 mL/min/kg; Vss ([4]; female FVB mice): 2.46 L/kg; AUClast ([4]; mean ± SD, n = 2): 2.78 ± 1.09 µM·h; Cmax ([4]; mean ± SD, n = 2): 2490 ± 2650 nM; t1/2 ([4]; 1 mg/kg): 2.16 h; % remaining after a 60-min incubation [5]: 89%; t1/2 ([5]; NADPH): > 1 h; Unbound (%) [6]: 8% and 8.20±0.35%; Disappearance % [7]: 18%; Measured Conc. [7, 21]: 0.537 µM; CYP? (involvement of CYP2C19) [8]: Unlikely (unlikely for values <5); Disappearance % Δ [8]: 0 (−18) %; %F (absolute oral bioavailability) ([9]; PO 10 mg/kg vs IV 1 mg/kg, plasma): 40% and 40.3%; tmax ([9]; PO 10 mg/kg, brain): 4 h; AUClast ([9]; PO 10 mg/kg, brain): 29.1 ± 1.24 µM·h; Cmax ([9]; PO 10 mg/kg, brain): 2450 ± 740 nM; t1/2 ([9]; PO 10 mg/kg, plasma): 4.65 h; tmax ([9]; PO 10 mg/kg, plasma): 2 h; AUClast ([9]; PO 10 mg/kg, plasma): 11.2 ± 1.31 µM·h; Cmax ([9]; PO 10 mg/kg, plasma): 1660 ± 110 nM; CYP? (involvement of CYP2C9) [10]: Unlikely (unlikely for values <5); Disappearance % [10]: 14%; Disappearance % Δ [10]: 0 (−14) %; Measured Conc. [10, 21]: 0.566 µM; % remaining after a 60-min incubation [11]: 105%; t1/2 ([11]; NADPH): > 1 h; CYP? (involvement of CYP2D6) [12]: Unlikely (unlikely for values <5); Disappearance % [12]: 15%; Disappearance % Δ [12]: 0 (−15) %; Measured Conc. [12, 21]: 0.555 µM; CYP? (involvement of CYP3A4) [13]: Unlikely (unlikely for values <5); Disappearance % [13]: 15%; Disappearance % Δ [13]: 0 (−15) %; Measured Conc. [13, 21]: 0.557 µM; Disappearance % [14]: 0 (−23) %; Disappearance % Δ [14]: 0%; Measured Conc. ([14]; irreversible incubation condition, 1 μM, 60 min): 0.766 µM; Unbound (%) [15]: 26% and 25.7±4.93%; Solubility pH 7.4 [16]: <1 μM; Unbound (%) [17]: 4.9% and 4.91±1.03%; Metabolism in HLM incubations ([18]; 1 μM, human liver microsomes): very little metabolism; Disappearance % [18, 22]: 0 (−18) %; Disappearance % Δ [18, 22]: 0%; Measured Conc. ([18]; irreversible incubation condition, maximum metabolism, NADPH/No Inhibitor, 1 μM): 0.733 µM; Measured Conc. ([18]; irreversible incubation condition, negative control, No NADPH/No Inhibitor, 1 μM): 0.622 µM; Disappearance % [18, 23]: 0%; Disappearance % Δ [18, 23]: 0%; Measured Conc. ([18]; reversible incubation condition, maximum metabolism, NADPH/No Inhibitor, 1 μM): 0.655 µM; Disappearance % ([18]; reversible incubation condition, negative control, No NADPH/No Inhibitor): 0%; Measured Conc. ([18]; reversible incubation condition, negative control, No NADPH/No Inhibitor, 1 μM): 0.654 µM; Metabolites observed [19]: metabolites M1–M3 and M5 were observed in all of the microsomal assays while M4 was only observed in the dog liver microsomal incubation; Unbound (%) [20]: 6.6% and 6.63±1.55%
